# What was measured:
# [1] = biological target: T1, Estrogen receptor (Mus musculus) (UniProt P19785); experiment: Displacement of [6,7-3H]-17beta-estadiol from estrogen receptor in Tuck No. 1 mouse uterine cytosol at 1000 molar ratio of compound/radioligand incubated 15 mins prior to radioligand addition measured after 1 hr by liquid scintillation counting relative to control; conditions: Uterus
# T1 sequence (whole entry): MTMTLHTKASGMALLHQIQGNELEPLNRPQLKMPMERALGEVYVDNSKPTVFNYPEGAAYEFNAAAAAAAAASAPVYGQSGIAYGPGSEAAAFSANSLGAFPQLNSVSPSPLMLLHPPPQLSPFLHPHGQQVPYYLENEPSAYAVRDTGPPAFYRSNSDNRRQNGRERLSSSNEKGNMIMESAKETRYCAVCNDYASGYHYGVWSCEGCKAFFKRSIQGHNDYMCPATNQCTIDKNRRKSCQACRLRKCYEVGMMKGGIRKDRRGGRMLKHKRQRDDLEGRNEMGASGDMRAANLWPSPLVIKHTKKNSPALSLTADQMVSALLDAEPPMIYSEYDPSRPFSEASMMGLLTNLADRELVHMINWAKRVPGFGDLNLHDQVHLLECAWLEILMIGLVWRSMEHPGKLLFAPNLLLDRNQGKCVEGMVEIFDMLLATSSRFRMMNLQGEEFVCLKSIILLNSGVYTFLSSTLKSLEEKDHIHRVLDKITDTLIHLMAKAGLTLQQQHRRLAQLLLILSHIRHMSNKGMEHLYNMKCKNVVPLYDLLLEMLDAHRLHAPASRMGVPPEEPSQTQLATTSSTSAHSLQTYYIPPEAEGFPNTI
# Summary of the method: (§1)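 Uterine cytosol is the 105 000g, 1 h, 4-5 °C supernatant of homogenates from mice ovariectomized one week earlier, prepared in Tris 0.01 M pH 7.4 with EDTA and DTT. Compound is preincubated with cytosol 15 min at 5-7 °C, then [6,7-3H]-estradiol (0.5 × 10^-12 g mol) is added for 1 h. Samples are run on 10-30% sucrose gradients. Inhibition is calculated from 8S-peak cpm normalized to total cpm versus control.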
# [2] = biological target: T1, Estrogen receptor (Mus musculus); experiment: Displacement of [6,7-3H]-17beta-estadiol from estrogen receptor in Tuck No. 1 mouse uterine cytosol at 100 molar ratio of compound/radioligand incubated 15 mins prior to radioligand addition measured after 1 hr by liquid scintillation counting relative to control; conditions: Uterus; summary of the method: as §1
# [3] = biological target: T1, Estrogen receptor (Mus musculus); experiment: Displacement of [6,7-3H]-17beta-estadiol from estrogen receptor in Tuck No. 1 mouse uterine cytosol at 10 molar ratio of compound/radioligand incubated 15 mins prior to radioligand addition measured after 1 hr by liquid scintillation counting relative to control; conditions: Uterus; summary of the method: as §1
# [4] = biological target: T1, Estrogen receptor (Mus musculus); experiment: Displacement of [6,7-3H]-17beta-estadiol from estrogen receptor in Tuck No. 1 mouse uterine cytosol at 3.16 molar ratio of compound/radioligand incubated 15 mins prior to radioligand addition measured after 1 hr by liquid scintillation counting relative to control; conditions: Uterus
# Summary of the method: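 Uteri from Tuck No. 1 mice (6 weeks old, ovariectomized, used 1 week later) pulverized and homogenized at 4 °C in 0.01 M Tris pH 7.4 with EDTA and dithiothreitol; 105000g, 1 h cytosol. Compound preincubated with cytosol 15 min at 5-7 °C, then [6,7-3H]-estradiol added for 1 h. 10-30% sucrose gradients spun 275000g, 15 h; % inhibition computed from 8S-peak cpm normalized to total gradient cpm versus control.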
# Rattus norvegicus [5] = experiment: Antiestrogenic activity in immature Wistar rat assessed as reduction of 17beta-estradiol-induced mean uterine weight at 10 molar ratio of compound/17beta-estradiol, sc qd for 3 days (reference value: 64.4 +/- 3.5 mg); assay type: functional
# Summary of the method: (§2)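 Immature Wistar rats, randomized into groups of 5-6, injected sc daily for 3 days with arachis oil vehicle, 17β-estradiol alone or estradiol plus test compound. Estradiol and compound are given as two separate injections. Estradiol total dose […]. Read-out is uterine weight, reported as mean ± SEM in mg.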
# Mus musculus [6] = experiment: Antiestrogenic activity in immature Tuck No. 1 mouse assessed as reduction of 17beta-estradiol-induced mean uterine weight at 10 molar ratio of compound/17beta-estradiol, sc qd for 3 days (reference value: 25.5 +/- 1.9 mg); assay type: functional
# [7] = biological target: T1, Estrogen receptor (Mus musculus); experiment: Displacement of [6,7-3H]-17beta-estadiol from estrogen receptor in Tuck No. 1 mouse uterine cytosol at 1 molar ratio of compound/radioligand incubated 15 mins prior to radioligand addition measured after 1 hr by liquid scintillation counting relative to control; conditions: Uterus; summary of the method: as §1
# Mus musculus [8] = experiment: Antiestrogenic activity in immature Tuck No. 1 mouse assessed as reduction of 17beta-estradiol-induced mean uterine weight at 1000 molar ratio of compound/17beta-estradiol, sc qd for 3 days (reference value: 25.5 +/- 1.9 mg); assay type: functional
# Rattus norvegicus [9] = experiment: Antiestrogenic activity in immature Wistar rat assessed as reduction of 17beta-estradiol-induced mean uterine weight at 200 molar ratio of compound/17beta-estradiol, sc qd for 3 days (reference value: 64.4 +/- 3.5 mg); assay type: functional; summary of the method: as §2
# Rattus norvegicus [10] = experiment: Antiestrogenic activity in immature Wistar rat assessed as reduction of 17beta-estradiol-induced mean uterine weight at 3.16 molar ratio of compound/17beta-estradiol, sc qd for 3 days (reference value: 64.4 +/- 3.5 mg); assay type: functional; summary of the method: as §2
# Mus musculus [11] = experiment: Antiestrogenic activity in immature Tuck No. 1 mouse assessed as reduction of 17beta-estradiol-induced mean uterine weight at 100 molar ratio of compound/17beta-estradiol, sc qd for 3 days (reference value: 25.5 +/- 1.9 mg); assay type: functional
compound,measurement,setting,value
Cc1cc(OCCN(C)C)cc2c1[C@H]1CC[C@]3(C)[C@@H](O)CC[C@H]3[C@@H]1C=C2c1ccccc1,Activity,[1],88%
CN(C)CCOc1ccc2c(c1)C(c1ccccc1)=C[C@@H]1[C@@H]2CC[C@]2(C)[C@@H](O)CC[C@@H]12,Activity,[1],103%
CCN(CC)CCOc1ccc2c(c1)C(Cc1ccccc1)=C[C@@H]1[C@@H]2CC[C@]2(C)[C@@H](O)CC[C@@H]12,Activity,[1],89%
CCN(CC)CCOc1ccc2c(c1)C(c1ccccc1)=C[C@@H]1[C@@H]2CC[C@]2(C)[C@@H](O)CC[C@@H]12,Activity,[1],101%
Cc1cc(O)cc2c1[C@H]1CC[C@]3(C)[C@@H](O)CC[C@H]3[C@@H]1CC2=O,Activity,[1],14%
same,Activity,[2],38%
CN(C)CCOc1ccc2c(c1)C(=O)C[C@@H]1[C@@H]2CC[C@]2(C)[C@@H](O)CC[C@@H]12,Activity,[1],66%
C[C@]12CC[C@@H]3c4ccc(O)cc4C(c4ccccc4)=C[C@H]3[C@@H]1CC[C@@H]2O,Activity,[3],3%
same,Activity,[4],13%
same,Activity,Rattus norvegicus [5],74.1 mg
same,Activity,Mus musculus [6],28.6 mg
same,Activity,[7],66%
C[C@]12CC[C@@H]3c4ccc(O)cc4/C(=N\N4C(=N)SCC4=O)C[C@H]3[C@@H]1CC[C@@H]2O,Activity,[3],84%
same,Activity,Mus musculus [6],28.4 mg
Cc1cc(O)cc2c1[C@H]1CC[C@]3(C)[C@@H](O)CC[C@H]3[C@@H]1C=C2c1ccccc1,Activity,[1],18%
same,Activity,Mus musculus [8],32.9 mg
same,Activity,Rattus norvegicus [9],97.1 mg
same,Activity,[2],87%
C[C@]12CC[C@@H]3c4ccc(O)cc4C(=O)C[C@H]3[C@@H]1CC[C@@H]2O,Activity,[4],38%
C[C@]12CC[C@@H]3c4ccc(O)cc4/C(=N\NC(N)=S)C[C@H]3[C@@H]1CC[C@@H]2O,Activity,[3],54%
same,Activity,Rattus norvegicus [10],77.7 mg
same,Activity,Mus musculus [11],34.3 mg
